ChEMBL document CHEMBL2146441, “2,6-Disubstituted imidazo[2,1-b][1,3,4]thiadiazoles: search for anticancer agents” (2012)

Columns and labels:
Type in all cases: functional
OVCAR-3 [1] = assay: Growth inhibition of human OVCAR3 cells after 48 hrs by SRB assay; settings: OVCAR-3, 48 h
How it was run: (§1)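 Adherent NCI-60 lines grown in RPMI 1640 with 5% FBS, seeded at 5000–40,000 cells/well, and preincubated 24 h at 37 °C, 5% CO2. Compound, stocked in DMSO, given either once at 10^-5 M or at five 10-fold dilutions for 48 h. Cells fixed with cold TCA (final 10%), stained with 0.4% SRB, and read at 515 nm. GI50 taken as 50% reduction in net protein increase versus time-zero and control plates.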

OVCAR-5 = assay: Cytotoxicity against human OVCAR5 cells assessed as cell growth at 10^-4 M after 48 hrs by SRB assay; settings: OVCAR-5, 48 h, read-out: Activity
MOLT-4 [2] = assay: Cytotoxicity against human MOLT4 cells assessed as cell growth at 10^-8 M after 48 hrs by SRB assay; settings: MOLT-4, 48 h, read-out: Activity
OVCAR-3 [3] = assay: Cytotoxicity against human OVCAR3 cells assessed as cell growth at 10^-7 M after 48 hrs by SRB assay; settings: OVCAR-3, 48 h, read-out: Activity
UACC-257 = assay: Cytotoxicity against human UACC257 cells assessed as cell growth at 10^-6 M after 48 hrs by SRB assay; settings: UACC-257, 48 h, read-out: Activity
PC-3 = assay: Growth inhibition of human PC3 cells after 48 hrs by SRB assay; settings: PC-3, 48 h; for CC50: read-out: LC50 (the source's name); how it was run: as §1
HT-29 [4] = assay: Cytotoxicity against human HT-29 cells assessed as cell growth at 10^-5 M after 48 hrs by SRB assay; settings: HT-29, 48 h, read-out: Activity
How it was run: (§2)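 NCI-60 five-dose screen. Cells were grown in RPMI 1640 with 5% FBS and seeded at 5000–40,000 cells/well according to doubling time. They were pre-incubated 24 h at 37 °C in 5% CO₂, and time-zero (Tz) plates were TCA-fixed at drug addition. Five 10-fold dilutions of DMSO stock were applied for 48 h. Read-out was SRB staining, 515 nm absorbance, with percent growth calculated versus Tz and untreated control.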

UACC-62 [5] = assay: Cytotoxicity against human UACC62 cells assessed as cell growth at 10^-8 M after 48 hrs by SRB assay; settings: UACC-62, 48 h, read-out: Activity
HOP-62 = assay: Cytotoxicity against human HOP62 cells assessed as cell growth at 10^-4 M after 48 hrs by SRB assay; settings: HOP-62, 48 h, read-out: Activity; how it was run: as §2
SN12C = assay: Cytotoxicity against human SN12C cells assessed as cell growth at 10^-7 M after 48 hrs by SRB assay; settings: read-out: Activity
SNB-75 = assay: Cytotoxicity against human SNB75 cells assessed as cell growth at 10^-5 M after 48 hrs by SRB assay; settings: SNB-75, 48 h, read-out: Activity
SF-539 = assay: Cytotoxicity against human SF539 cells assessed as cell growth at 10^-5 M after 48 hrs by SRB assay; settings: SF-539, 48 h, read-out: Activity
CCRF-CEM = assay: Cytotoxicity against human CCRF-CEM cells assessed as cell growth at 10^-6 M after 48 hrs by SRB assay; settings: read-out: Activity
How it was run: (§3)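 NCI-60 screen: lines kept in RPMI 1640 with 5% FBS, seeded at 5000–40,000 cells/well by doubling time, preincubated 24 h at 37 °C in 5% CO2. Time-zero plates TCA-fixed at drug addition. DMSO stocks diluted in medium, 48 h exposure. Fixation in cold TCA (final 10% adherent, 16% suspension), 0.4% SRB stain, solubilised in 10 mM Tris base, A515. Percent growth computed against control and time-zero.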

SF-268 = assay: Cytotoxicity against human SF268 cells assessed as cell growth at 10^-5 M after 48 hrs by SRB assay; settings: SF-268, 48 h, read-out: Activity
MOLT-4 [6] = assay: Cytotoxicity against human MOLT4 cells assessed as cell growth at 10^-5 M after 48 hrs by SRB assay; settings: MOLT-4, 48 h, read-out: Activity
T47D = assay: Cytotoxicity against human T47D cells assessed as cell growth at 10^-5 M after 48 hrs by SRB assay; settings: read-out: Activity
BT-549 = assay: Cytotoxicity against human BT549 cells assessed as cell growth at 10^-6 M after 48 hrs by SRB assay; settings: BT-549, 48 h, read-out: Activity; how it was run: as §3
SR = assay: Cytotoxicity against human SR cells assessed as cell growth at 10^-8 M after 48 hrs by SRB assay; settings: read-out: Activity
SK-MEL-2 = assay: Cytotoxicity against human SK-MEL-2 cells assessed as cell growth at 10^-7 M after 48 hrs by SRB assay; settings: SK-MEL-2, 48 h, read-out: Activity
HT-29 [7] = assay: Growth inhibition of human HT-29 cells after 48 hrs by SRB assay; settings: HT-29, 48 h; how it was run: as §1
SK-OV-3 [8] = assay: Cytotoxicity against human SKOV3 cells assessed as cell growth at 10^-5 M after 48 hrs by SRB assay; settings: SK-OV-3, 48 h, read-out: Activity
SK-OV-3 [9] = assay: Cytotoxicity against human SKOV3 cells assessed as cell growth at 10^-7 M after 48 hrs by SRB assay; settings: SK-OV-3, 48 h, read-out: Activity
MDA-MB-468 = assay: Cytotoxicity against human MDA-MB-468 cells assessed as cell growth at 10^-7 M after 48 hrs by SRB assay; settings: MDA-MB-468, 48 h, read-out: Activity
HOP-92 = assay: Cytotoxicity against human HOP92 cells assessed as cell growth at 10^-4 M after 48 hrs by SRB assay; settings: HOP-92, 48 h, read-out: Activity; how it was run: as §2
UACC-62 [10] = assay: Cytotoxicity against human UACC62 cells assessed as cell growth at 10^-4 M after 48 hrs by SRB assay; settings: UACC-62, 48 h, read-out: Activity
MOLT-4 [11] = assay: Growth inhibition of human MOLT4 cells after 48 hrs by SRB assay; settings: MOLT-4, 48 h
How it was run: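 Leukemia suspension lines grown in RPMI 1640 with 5% FBS, seeded at 5000–40,000 cells/well, and preincubated 24 h at 37 °C, 5% CO2. Compound, stocked in DMSO, given either once at 10^-5 M or at five 10-fold dilutions for 48 h. Settled cells fixed with 80% TCA (final 16%), stained with SRB, and read at 515 nm. GI50 calculated against time-zero and control growth.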

SF-295 = assay: Cytotoxicity against human SF295 cells assessed as cell growth at 10^-5 M after 48 hrs by SRB assay; settings: SF-295, 48 h, read-out: Activity
MDA-MB-435 = assay: Cytotoxicity against human MDA-MB-435 cells assessed as cell growth at 10^-4 M after 48 hrs by SRB assay; settings: MDA-MB-435, 48 h, read-out: Activity

SMILES	GI50 (OVCAR-3 [1]) [µM]	LC50 (concentration causing 50% net cell kill) (OVCAR-3 [1]) [µM]	TGI (OVCAR-3 [1]) [µM]	growth at 100 µM (OVCAR-5) [%]	growth at 0.01 µM (MOLT-4 [2]) [%]	growth at 0.1 µM (OVCAR-3 [3]) [%]	growth at 1 µM (UACC-257) [%]	GI50 (PC-3) [µM]	TGI (PC-3) [µM]	CC50 (PC-3) [µM]	growth at 10 µM (HT-29 [4]) [%]	growth at 0.01 µM (UACC-62 [5]) [%]	growth at 100 µM (HOP-62) [%]	growth at 0.1 µM (SN12C) [%]	growth at 10 µM (SNB-75) [%]	growth at 10 µM (SF-539) [%]	growth at 1 µM (CCRF-CEM) [%]	growth at 10 µM (SF-268) [%]	growth at 10 µM (MOLT-4 [6]) [%]	growth at 10 µM (T47D) [%]	other results
COc1ccc(-c2nn3cc(-c4cccc(N)c4)nc3s2)cc1	3.4	55.2	15.9	-23	103	98	107	1.2	20.8	> 100	27	93	-54	91	-24	-11	63	26	21	7	growth at 1 µM (BT-549): 87%; growth at 0.01 µM (SR): 103%; growth at 0.1 µM (SK-MEL-2): 93%; GI50 (HT-29 [7]): 4.27 µM; LC50 (concentration killing 50% of cells) (HT-29 [7]): > 100 µM; TGI (HT-29 [7]): 23.2 µM; growth at 10 µM (SK-OV-3 [8]): 2%; growth at 0.1 µM (SK-OV-3 [9]): 97%; growth at 0.1 µM (MDA-MB-468): 80%; growth at 100 µM (HOP-92): -52%; growth at 100 µM (UACC-62 [10]): -41%; GI50 (MOLT-4 [11]): 3 µM; LC50 (MOLT-4 [11]): > 100 µM; TGI (MOLT-4 [11]): > 100 µM; growth at 10 µM (SF-295): 24%; growth at 100 µM (MDA-MB-435): -53%
COc1ccc(-c2nn3cc(-c4ccc(O)cc4O)nc3s2)cc1	2.54	> 100	8.48	2	100	98	83	1.95	> 100	> 100	9	98	-22	93	-66	-82	74	14	20	-29	growth at 1 µM (BT-549): 73%; growth at 0.01 µM (SR): 89%; growth at 0.1 µM (SK-MEL-2): 96%; GI50 (HT-29 [7]): 2.95 µM; LC50 (concentration killing 50% of cells) (HT-29 [7]): > 100 µM; TGI (HT-29 [7]): 20.2 µM; growth at 10 µM (SK-OV-3 [8]): -67%; growth at 0.1 µM (SK-OV-3 [9]): 94%; growth at 0.1 µM (MDA-MB-468): 78%; growth at 100 µM (HOP-92): -21%; growth at 100 µM (UACC-62 [10]): -72%; GI50 (MOLT-4 [11]): 3.04 µM; LC50 (MOLT-4 [11]): > 100 µM; TGI (MOLT-4 [11]): 29.8 µM; growth at 10 µM (SF-295): 3%; growth at 100 µM (MDA-MB-435): -38%
